# In PubChem BioAssay AID373 (The Scripps Research Institute Molecular Screening Center, 2006):
# In all, about 60,000 compounds went through this assay and about 60 (0.1%) were called active.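 How the source made its calls: active means activation above the screen-wide mean plus 3 SD (cut at about 4.5% in these data, passing the limit was not always enough); inactive means the rest, inconclusive results apart.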 Many of the other results were omitted from the sample, so actives are more common in it than they were.
# Molecular target: Sphingosine 1-phosphate receptor 3 (Homo sapiens) (UniProt Q99500)
# Experiment: human S1P3 receptor agonists, primary screen, cell-based, primary and confirmation, NFAT-BLA reporter (AID 373)
# In short: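 Assay system: CHO cells stably expressing human S1P3, Gα16 and NFAT-β-lactamase reporter. Timing: overnight plating, 4 h compound 37 °C, 2 h substrate RT. Signal: β-lactamase FRET emission ratio 460/535 nm. Measure: percent activation versus median 1 µM S1P response, basal-subtracted, per plate. Repeats: primary screen single test, confirmation screen in triplicate.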
# [1] = S1P3 NFAT-BLA reporter cells, agonism, FRET ratio, at 4.5 µM, stronger effect = higher value, relative to 1 µM S1P, basal subtracted
# Chain of Sphingosine 1-phosphate receptor 3 (Homo sapiens) (Q99500 whole entry, looked up): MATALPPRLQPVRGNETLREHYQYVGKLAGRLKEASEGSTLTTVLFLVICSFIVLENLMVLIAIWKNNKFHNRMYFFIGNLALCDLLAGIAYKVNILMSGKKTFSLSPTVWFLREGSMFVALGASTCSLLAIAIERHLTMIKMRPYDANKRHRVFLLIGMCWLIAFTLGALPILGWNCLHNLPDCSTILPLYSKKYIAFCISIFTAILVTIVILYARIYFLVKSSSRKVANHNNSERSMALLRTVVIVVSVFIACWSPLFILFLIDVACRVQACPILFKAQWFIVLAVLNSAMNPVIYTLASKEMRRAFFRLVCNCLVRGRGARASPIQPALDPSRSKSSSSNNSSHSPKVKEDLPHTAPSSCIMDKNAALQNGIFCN
smiles,measurement,setting,value
CC(NC(=O)c1cc(-c2ccccc2)on1)c1ccccc1 (configuration not stated),activation,[1],-1.3% (inactive)
O=C(Nc1ccc2c(c1)nc1n2CCCCC1)c1cc(S(=O)(=O)N2CCOCC2)ccc1Cl,activation,[1],-0.4% (inactive)
C=C(C)c1cccc(C(C)(C)NC(=O)N2CCN(c3ncccn3)CC2)c1,activation,[1],-0.9% (inactive)
CC(C)C(=O)Nc1c(C(=O)c2ccc(F)cc2)oc2ccccc12,activation,[1],-0.2% (inactive)
O=C(CN1CCOCC1)N1CCCc2c1c(=O)oc1ccc(OCc3ccccc3)cc21,activation,[1],-1% (inactive)
COCCOC(=O)C1=C(C)N=c2s/c(=C\c3cccs3)c(=O)n2C1c1cccs1 (configuration not stated),activation,[1],-2% (inactive)
CC1(C)CC(=O)c2cc(OCC(=O)NCC3CCCO3)ccc2O1 (configuration not stated),activation,[1],-0.8% (inactive)
CN(CCc1ccccn1)S(=O)(=O)c1ccc2c3c(cccc13)C(=O)N2,activation,[1],0.3% (inactive)
CC(=O)N1CC2(C)CN(C(C)=O)CC(C)(C1)C2=O,activation,[1],0% (inactive)
Cc1ccc2c(c1)sc1ncc(NC(=O)c3ccccc3)c(=O)n12,activation,[1],-1.1% (inactive)
O=C(NCCc1ccco1)c1nn(Cc2ccccc2)c(=O)c2ccccc12,activation,[1],0.7% (inactive)
Cc1ccnc(N2C(=O)c3ccccc3C2Nc2ccc3c(c2)OCCO3)c1 (configuration not stated),activation,[1],0.3% (inactive)
COc1ccc(OC)c(NC(=O)CSc2nc3cccnc3n2C)c1,activation,[1],0.2% (inactive)
COc1ccc(Cn2c(=O)sc3ccccc32)cc1OC,activation,[1],-0.4% (inactive)
O=C(NC(c1ccccc1)c1ccccc1)N1CCN(CCO)CC1,activation,[1],0.8% (inactive)
C=CCn1c(N)c(C(=O)OCC(C)C)c2nc3ccccc3nc21,activation,[1],0.4% (inactive)
C=CCn1c(N)c(S(=O)(=O)c2cccs2)c2nc3ccccc3nc21,activation,[1],-0.5% (inactive)
CC(C)Cn1c(N)c(C(=O)NCc2cccs2)c2nc3ccccc3nc21,activation,"S1P3 NFAT-BLA reporter cells, agonism, FRET ratio; at 4.5 µM; stronger effect = higher value; relative to 1 µM S1P, basal subtracted",8.2% (active)
same,activation,"S1P3 NFAT-BLA reporter cells, agonism, FRET ratio; measured here: confirmation screen, triplicate average; at 4.5 µM; stronger effect = higher value; relative to 1 µM S1P, basal subtracted",5.4%
CCCOC(=O)CC1C(=O)NCCN1Cc1ccc(F)cc1 (configuration not stated),activation,[1],0.3% (inactive)
COc1cc(OC)cc(C(=O)Nc2ncc3c(n2)CC(C)(C)CC3=O)c1,activation,[1],-1.1% (inactive)
CN1CCN(C(=O)c2ccc(NS(=O)(=O)c3ccccc3)cc2)CC1,activation,[1],-0.2% (inactive)
CCOc1cc(C(=O)N2CCc3cc(OC)c(OC)cc3C2)ccc1OC(F)F,activation,[1],-0.2% (inactive)
COc1ccc(S(=O)(=O)N2CCN(C(=O)c3cccs3)CC2)cc1OC,activation,[1],0% (inactive)
Cc1c2cnn(-c3ccccc3)c(=O)c2c(C)n1CCCC(=O)N1CCN(C)CC1,activation,[1],-1.3% (inactive)
COc1ccc(C(=O)OCC(=O)c2ccc(C)c(S(=O)(=O)N3CCOCC3)c2)cc1OC,activation,[1],-1% (inactive)
CC1(C)CC(CCC(=O)Nc2ccccc2Cl)C(=O)O1 (configuration not stated),activation,[1],-0.9% (inactive)
Cc1ccccc1-n1c(SCC(=O)NCc2cccs2)nnc1-c1ccncc1,activation,[1],0.9% (inactive)
CC1(C)Oc2ccc(C(=O)N3CCOCC3)cc2N(CC(=O)Nc2ccccc2)C1=O,activation,[1],-0.1% (inactive)
CCCCc1nc2c(=O)[nH]c3ccccc3c2o1,activation,[1],-0.4% (inactive)
C=CCn1c(C2CC(=O)N(c3ccc(C)cc3)C2)nc2ccccc21 (configuration not stated),activation,[1],-2.5% (inactive)
O=C(COc1ccccc1)N1CCc2ccccc2C1,activation,[1],0.4% (inactive)
CC(=O)CSc1nnc(CSc2ncccn2)n1C1CCCCC1,activation,[1],-0.6% (inactive)
CC1(C)CC(=O)C(C2=NC(C)(C)Cc3ccccc32)=C(O)C1,activation,[1],-2% (inactive)
CC(C)C(=O)Nc1cccc(C(=O)Nc2ccc3c(c2)OCO3)c1,activation,[1],-1.2% (inactive)
COc1ccc(OC)c2c1sc(=NC(=O)CN1C(=O)CCC1=O)n2C,activation,[1],-2.3% (inactive)
OCc1nc(CO)n(Cc2ccccc2)n1,activation,[1],-1% (inactive)
COc1ccc(N2C(=O)CN=C2Nc2cccc(C)c2C)cc1OC,activation,[1],0.2% (inactive)
CCCc1nnc(NC(=O)CN2C(=O)c3ccccc3S2(=O)=O)s1,activation,[1],-1% (inactive)
CCOC(=O)c1sc(/N=C/Nc2nc(C)c(C(=O)OCC)s2)nc1C,activation,[1],-1.5% (inactive)
N#CCCN(CCC#N)c1nnc(-c2ccccc2)s1,activation,[1],-0.2% (inactive)
CCOC(=O)C1C(=O)C=C(c2ccc(OC)cc2)CC1c1ccco1 (configuration not stated),activation,[1],-1.9% (inactive)
Cc1nc(SC(C)C)[nH]c(=O)c1Cc1ccccc1,activation,[1],0.1% (inactive)
CCCc1cc(=O)oc2c(C)c(O)c(CN3CCCCC3)cc12,activation,[1],-2.1% (inactive)
CCC(=O)Nc1ccccc1C(=O)N1CCN(Cc2ccccc2)CC1,activation,[1],-1.1% (inactive)
NS(=O)(=O)c1ccc(NS(=O)(=O)/C=C/c2ccccc2)cc1,activation,[1],1.3% (inactive)
Cc1occc1C(=O)Nc1cccc(Cn2cccn2)c1,activation,[1],-0.4% (inactive)
COc1ncnc2sc3c(c12)CCCC3,activation,[1],-0.3% (inactive)
COc1ccc(C)cc1S(=O)(=O)NC1CCCCC1,activation,[1],-0.3% (inactive)
CCOc1cccc(/C(O)=C2/C(=O)C(=O)N(CCOC)C2c2ccncc2)c1 (configuration not stated),activation,[1],-1.3% (inactive)
CCOC(=O)c1sc(NC(=O)C(CC)Sc2nccn2C)nc1C (configuration not stated),activation,[1],-1.7% (inactive)
Cc1cccc(NC(=O)CN2CCCN(S(=O)(=O)c3ccc(Br)s3)CC2)c1,activation,[1],-1.4% (inactive)
